A short description of data set [1]: Pharmacokinetics of APZ in rat plasma. The data set is classed as in vivo, Wistar rats.
Data set [2] concerns CYP3A2. Put plainly: Western blot of hepatic CYP3A2 protein expression. It counts as in vivo, Wistar rats. The conditions noted are these: for Reduction of CYP3A2 protein: rat received SA, compared with rats received APZ alone. The gist of the method: (§1)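 Wistar rats (190–210 g, n = 6/group), food withheld 12 h beforehand. Antipsychotic test compound 3 mg/kg p.o. once on day 15 or daily for 15 days; controls given oral saline for 15 days. After ether euthanasia, liver excised. 25 μg hepatic protein run on 10% SDS gel, transferred to PVDF, primary antibody overnight at 4 °C, HRP secondary 60 min. Chemiluminescence, densitometry, β-actin also probed. Mean ± SD, ANOVA/Dunnett.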
On the technique in general: In western blotting, separated proteins are transferred to a membrane and probed.

The conditions of data set [3]: at steady state; cited from earlier work.
The test system of data set [4] is CYP3A2 and CYP2D6. The data set is described as follows: Hepatic CYP3A2 and CYP2D6 protein expression, summary statements. It counts as in vivo, Wistar rats. The settings on record: APZ after single or multiple dosing. The gist of the method:
as §1

The test system of data set [5] is CYP2D6. Put plainly: Western blot of hepatic CYP2D6 protein expression. It counts as in vivo, Wistar rats. The conditions noted are these: for Reduction of CYP2D6 protein: rat received SA, compared with rats received APZ alone. In short, it runs like this: as §1
[6] abbreviates: APZ 3 mg/kg p.o. daily for 15 days (multiple doses), with or without SA 20 mg/kg p.o. for 15 days, mean ± SD, n = 6.
Setting [7] is: Wistar, rat, plasma, po, 3 mg/kg.
The mark [8] stands for this setting: multiple dose of APZ 3 mg/kg p.o. 15 days, compared to normal controls, p < 0.05.
Setting [9] is: single dose of APZ 3 mg/kg p.o., liver, compared with normal controls, p <0.05.
Setting [10] is: administration of SA, in contrast to rats treated with multiple doses of APZ, p <0.05.
Setting [11] is: animals treated with SA for 15 days, compared to rats treated with a single dose of APZ.

The structures appear in SMILES notation.

The term Tmax denotes the time at which the peak concentration occurs. In general, AUC(0-t) refers to the area under the concentration-time curve up to a stated or last time point. Read a high AUC(0-t) as high exposure. In general, AUC(0-inf) refers to the area under the concentration-time curve extrapolated to infinity. Lower therefore signals low exposure. The term Cmax denotes the highest concentration seen after dosing. As usually defined, the MRT inf is the average time that molecules of a dose stay in the body. One may read the half-life as the time needed for the level to fall by half in the phase considered. Read a high half-life as slow loss.

As to `O=C1CCc2ccc(OCCCCN3CCN(c4cccc(Cl)c4Cl)CC3)cc2N1` [APZ, 7-[4-[4-(2,3-dichlorophenyl)-1-piperazinyl]butoxy]-3,4-dihydrocarbostyril], in data set [1] (setting [6]), the “AUMC 0-∞” value stood at 3443.83 ± 234.17 ng/ml × h^^2, the CL worked out at 2.28 ± 0.09 mL/h/kg, the Ke was 0.04 ± 0.005 h⁻¹ and the Vd is 0.06501 ± 0.00653 L/kg. In addition, in data set [1] (setting [7]), the time to peak (Tmax) was 8 h and the k el was 1.11e-05 s⁻¹. Further, the AUC(0-t) in data set [1] (Wistar, rat, plasma, po, 3 mg/kg, AUC 0-t, APZ 3 mg/kg p.o. daily for 15 days (multiple doses), with or without SA 20 mg/kg p.o. for 15 days, mean ± SD, n = 6) turned out to be 122 ± 3.45 ng·h/mL. The compound also registered an area under the curve AUC(0-inf) in data set [1] (Wistar, rat, plasma, po, 3 mg/kg, AUC 0-∞, APZ 3 mg/kg p.o. daily for 15 days (multiple doses), with or without SA 20 mg/kg p.o. for 15 days, mean ± SD, n = 6) of 132 ± 4.85 ng·h/mL. The concentration in data set [1] (Wistar, rat, plasma, po, 3 mg/kg, Cmax, APZ 3 mg/kg p.o. daily for 15 days (multiple doses), with or without SA 20 mg/kg p.o. for 15 days, mean ± SD, n = 6) peaked (Cmax) at 7.08 ± 0.89 ng/mL. Moreover, the MRT inf in data set [1] (Wistar, rat, plasma, po, 3 mg/kg, MRT 0-∞, APZ 3 mg/kg p.o. daily for 15 days (multiple doses), with or without SA 20 mg/kg p.o. for 15 days, mean ± SD, n = 6) was 26.1 ± 1.01 h. The same compound gave a half-life in data set [1] (Wistar, rat, plasma, po, 3 mg/kg, T1/2, APZ 3 mg/kg p.o. daily for 15 days (multiple doses), with or without SA 20 mg/kg p.o. for 15 days, mean ± SD, n = 6) of 19.8 ± 2.52 h. For the same compound, in data set [2] (setting [8]), the “Enhancement in liver expression of CYP3A2” value was found to be 135.29%. The “Enhancement in CYP3A2 protein expression” value in data set [2] (setting [9]) came out at 90%. Moreover, in data set [3], the “APZ converted to the major metabolite DAPZ” value was “about 40%”. For the same compound, the “Increases in CYP3A2 and CYP2D6 expressions in hepatic tissues” value in data set [4] is listed as 2–3 folds. For the same compound, the “Enhancement in liver expression of CYP2D6” value in data set [5] (setting [8]) was determined as 91.17%. In addition, the “Increase in CYP2D6 expression” value in data set [5] (setting [9]) came out at 82%.

Consider `COc1cc(C=CC(=O)O)cc(OC)c1O` [SA, 3,5-dimethoxy-4-hydroxycinnamic acid], for which the “Change in T1/2 of APZ on co-administration of SA (in words)” value in data set [1] (APZ single dose, SA 20 mg/kg p.o. for 15 days, compared with APZ alone) is “without a significant change”. In addition, the “Reduction in hepatic expression of CYP3A2” value in data set [2] (setting [10]) came out at 54.68%. For the same compound, the “Reduction of CYP3A2 hepatic protein” value in data set [2] (setting [11]) was 31.57%. Also, the “Reduction of CYP3A2 protein” value in data set [2] (multiple dose study, p <0.05) is listed as 73.75%; in data set [2] (single dose study, p <0.05) it was 50.52%. Further, in data set [5] (setting [10]), the “Reduction in hepatic expression of CYP2D6” value was 65.76%. Also, the “Reduction of CYP2D6 hepatic protein” value in data set [5] (setting [11]) was found to be 34.06%. Further, the “Reduction of CYP2D6 protein” value in data set [5] (multiple dose study, p <0.05) was 71.15%; in data set [5] (single dose study, p <0.05), 53.84%.
